KCNK3 inh = human KCNK3 channel inhibition, primary screen. AID 602410. B-score at 10 µM. CHO-KCNK3 thallium flux, FluxOR fluorescence; active compounds read low. O14649. hit rate 0.84% among 340,000;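 active = B-score under library mean minus 4 SD, starting fluorescence ratio at most library mean plus 5 SD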;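 also: more negative B-score means stronger inhibition of thallium flux through KCNK3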
KCNK9 block = inhibitors of human KCNK9 two-pore domain potassium channel; B-score at 10 µM; hit rate 1.2% among 310,000; HEK293 KCNK9, FluxOR thallium flux fluorescence; active compounds read low; Q9NPC2;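 active = ratio B-score over 3 SD below the library mean, with starting fluorescence within 5 SD of its mean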;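 also: negative B-score means less thallium flux so channel inhibition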
hERG rescue = hERG (human) protection from proarrhythmic block. Q12809. CHO-hERG, FluxOR thallium flux, dofetilide IC70 present. AID 1511. activation (rescue from dofetilide block), less the hit threshold, % at 10 µM. hit rate 0.51% among 310,000;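 active = activation above the mean of controls blocked by dofetilide plus 5 SD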;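 also: thallium influx through hERG after potassium depolarization seen as dye fluorescence rise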
KCNQ1 inh = inhibitors of human KCNQ1 potassium channel; hit rate 1.3% among 310,000; AID 2642; CHO-K1 KCNQ1, FluxOR thallium flux fluorescence; active compounds read high; P51787; B-score at 10 µM;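 active = compounds whose thallium flux B-score, printed positive for inhibition, exceeds three library SD while starting fluorescence stays within three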;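 also: channel opened by potassium depolarization with thallium stimulus after 20 min compound exposure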
KCNQ1 pot = potentiators or activators of human KCNQ1 potassium channel; P51787; CHO-K1 KCNQ1, thallium flux FluxOR fluorescence; active compounds read high; B-score at 10 µM; hit rate 0.35% among 310,000;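 active = fluorescence ratio B-score, a plate-corrected score, at least three library SD, with initial intensity B-score within 5 SD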
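Schedule – 37 °C overnight plating, 90-min dark dye load, 20-min compound pretreatment · System – stable KCNQ1 CHO-K1 line · Probe or stimulus – thallium- and potassium-containing depolarizing buffer · Measured by – kinetic FluxOR fluorescence, 10 s baseline plus 110 s post-stimulus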
KCC2 mod = KCC2 (human) Cl- transport modulation | Q9H2X9 | KCC2 cells, thallium flux FluoZin-2 fluorescence | B-score of Tl+ flux slope (higher = more flux/activation; lower = inhibition) at 10 µM | hit rate 2.2% among 190,000;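 active = thallium flux slope and its plate-corrected score both differing from the plate sample mean at a set confidence after two filtering rounds, in either direction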;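 also: slope of fluorescence scaled to starting intensity during 10 to 20 s after thallium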
KCC2 secondary = KCC2 (human) modulation, secondary assay | shares compounds with KCC2 mod | HEK293-KCC2, thallium flux, FluoZin2 fluorescence; active compounds read high | normalised thallium flux (F/F0 slope) at 10 µM | AID 1713 | hit rate 15% among 3,700;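 active = thallium flux slope above the same plate's solvent-only control mean plus 3 SD; inconclusive = the two replicate wells disagree; inactive = no significant difference from solvent-only control wells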
KCC2 bumet counter = bumetanide-insensitive thallium flux in KCC2 cells with ouabain, counter-screen | shares compounds with KCC2 mod | hit rate 49% among 3,700 | HEK293-KCC2 + bumetanide/ouabain, thallium flux FluoZin2; active compounds read high | normalized thallium flux at 10 µM;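 active = thallium entry rate above the same plate's blocked-transporter control wells by more than 3 SD; inconclusive = the two repeat wells disagree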;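 also: raw slope of fluorescence over initial fluorescence between 10 and 20 s after thallium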
KCC2 sec2 = KCC2 (human) modulation, second secondary assay; shares compounds with KCC2 mod; HEK293-KCC2, thallium flux FluoZin2 fluorescence; actives lie on both sides; F/F0 rise rate, 10–20 s post-thallium; normalized thallium flux at 10 µM; hit rate 23% among 3,700; AID 1715;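 active = thallium flux slope more than 3 SD above or below the plate's solvent-only control mean, mostly below; inconclusive = the two repeat wells disagreed; inactive = no significant shift from solvent-only controls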;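 also: raw slope with 0.1% DMSO as baseline and bumetanide as block control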
HEK counter1 = counter-screen for KCC2 modulators: effect in parental HEK293 cells | shares compounds with KCC2 mod | thallium flux FluoZin2, ouabain; baseline-ratio fluorescence slope, 10–20 s after thallium | thallium flux rate (normalised fluorescence) at 10 µM | hit rate 46% among 3,700;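 active = thallium flux rate significantly above the same plate's solvent-only control wells, beyond their mean plus 3 SD; inconclusive = the two replicate wells gave conflicting results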
KCC2 retest ouab = confirmation of human KCC2 modulators with ouabain; raw Tl+ flux slope (below DMSO = inhibition, above = activation) at 10 µM; AID 1717; shares compounds with KCC2 mod; hit rate 48% among 3,700; HEK293-KCC2, thallium flux FluoZin2 fluorescence; bidirectional: low = inhibitor, high = activator;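 active = thallium flux slope beyond 3 SD from same-plate DMSO control mean in most replicates, usually higher, sometimes lower; inconclusive = repeat tests gave conflicting results; inactive = no significant difference from controls in most replicates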;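 also: slope of initial-normalized fluorescence between seconds 10 and 20 after thallium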
HEK293 Tl flux2 = counter-screen for KCC2 modulators: effect in parental HEK293 cells | shares compounds with KCC2 mod | thallium flux FluoZin-2 fluorescence slope | thallium flux slope at 10 µM | hit rate 33% among 3,700;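 active = thallium flux slope above the same plate's solvent-control mean plus 3 SD in both duplicate wells; inconclusive = duplicate wells that disagreed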;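 also: run without ouabain in cells lacking the KCC2 cotransporter; slope of fluorescence scaled to its starting value between 10 and 20 s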
Starred values were filed as active, the others as inactive; i = inactive; ? = inconclusive; . = not tested or not shown. Only some compounds are listed: those with a hit (about 4.1% of all), similar ones and a draw of the others.

SMILES	KCNK3 inh	KCNK9 block	hERG rescue	KCNQ1 inh	KCNQ1 pot	KCC2 mod	KCC2 secondary	KCC2 bumet counter	KCC2 sec2	HEK counter1	KCC2 retest ouab	HEK293 Tl flux2
O=[N+]([O-])c1cccc(/C=N/NC2=NS(=O)(=O)c3ccccc32)c1	i	i	-7	i	i	-3.8*	0.01	?	0.031	0.0073	0.02	0.0098
CC1CCCC(NC(=O)CCn2c(=S)oc3ccccc32)C1C (stereo not given)	i	i	-14	i	i	-0.84	0.0085	0.0068	0.032	0.0074	0.022	?
Cc1ccc(C(=O)CSc2nnc(COc3cccc4cccnc34)o2)cc1	i	i	-1	i	i	-4*	?	?	?	0.0069	0.014	0.01
N=C1SCC(=O)N1c1ncc(Cc2cccc(Cl)c2)s1	i	i	-10	i	i	8.1*	?	0.019*	0.032	0.02*	0.031*	?
Cc1cccc2sc(NC(=O)C3CC3)nc12	i	i	-5	i	i	.	.	.	.	.	.	.
CCOc1cc2[nH]c(=S)n(Cc3ccc(C(=O)O)cc3)c(=O)c2cc1OCC	i	i	-3	i	i	.	.	.	.	.	.	.
CCCn1c(=S)[nH]c2cc(Cl)ccc21	i	i	-8	i	i	55*	0.042*	0.088*	0.049*	0.047*	0.051*	0.045*
COc1ccc(/C=C2\SC(N3CCCCC3)=NC2=O)cc1OC	i	i	-4	i	i	.	.	.	.	.	.	.
Cn1c(-c2sccc2OCc2ccc(Cl)cc2Cl)n[nH]c1=S	i	i	-11	i	i	5.2*	0.0065	0.013*	0.026	0.012*	0.017	0.012*
CCn1c(N2CCC(Cc3ccccc3)CC2)nc2c1c(=O)[nH]c(=O)n2C	i	i	-21	i	i	-3.1*	0.0078	0.0046	0.032	0.0061*	0.016*	0.011
CCOc1ccc(-c2ccc(SCC(=O)Nc3nnc(CC)s3)nn2)cc1	i	i	-5	i	i	4*	0.0058	0.0078*	0.034	0.01*	?	0.013*
C/C(N)=C(/C#N)C(=O)CSc1nc2ccccc2c(=O)n1Cc1ccc(F)cc1	i	i	-5	i	8*	95*	?	0.071*	0.053*	0.064*	0.061*	0.056*
COc1ccc2c(=O)c(-c3ccc(C)cc3)c(-c3ccccc3)oc2c1	i	.	.	.	.	.	.	.	.	.	.	.
Cc1cccc(N2CCN(C(=O)CCCn3c(=S)[nH]c4cc5c(cc4c3=O)OCO5)CC2)c1C	i	i	-15	i	i	.	0.0075	0.012*	0.03	?	?	?
O=C(Nc1nnc(-c2ccc(F)cc2)s1)Nc1ccccc1F	i	i	-5	i	i	-0.56	.	.	.	.	.	.
CCC(C(=O)N1CCC(N2CCCCC2)CC1)n1nc(C)c2sc3ccccc3c2c1=O (stereo not given)	i	i	-5	i	i	.	.	.	.	.	.	.
CCOc1ccccc1NC(=S)N(CCCN1CCOCC1)Cc1cn(C)c2ccccc12	i	i	-6	i	i	-4.7*	0.0073	0.0047	0.029	?	0.019	0.011
O=C(CN1CCN(CC(=O)c2ccccc2)CC1)c1ccccc1	i	.	.	.	.	.	.	.	.	.	.	.
CC(=O)c1cccc(N(C(=O)Cn2nnc3ccccc32)C(C(=O)NC2CCCCC2)c2cn(C)nc2C)c1 (stereo not given)	i	i	1	i	i	.	0.011	?	0.033	0.0075	0.021	?
Oc1c(Br)cc(C=Nc2ccc3nc(-c4ccccc4)[nH]c3c2)c(O)c1Br	i	i	-26	i	i	-3.5*	0.0071	0.0046	0.028	0.0062	0.013*	0.0087
Cc1nn(C)c(C)c1/C=C1/SC(=S)NC1=O	i	i	-8	i	i	-4*	0.01	0.0056	0.026*	0.0079	0.014*	0.011
Cc1cccc(OCC(=O)Nc2cc(NC(=O)COc3cccc(C)c3C)cc(C(=O)O)c2)c1C	i	i	-8	i	i	.	.	.	.	.	.	.
Cc1ccccc1NCC(=O)N/N=C/c1ccc([N+](=O)[O-])cc1	i	i	-5	i	i	-5.8*	0.0075	0.0049	?	0.008	0.018	0.0099
CCOC(=O)c1c(NC(=O)CSc2nnc(-c3c[nH]c4ccccc34)n2CCOC)sc2c1CCCCC2	i	i	-6	i	i	-0.45	.	.	.	.	.	.
COc1ccc(/C=C/c2n[nH]c(=O)c(C#N)c2C)cc1	i	i	-3	i	i	.	.	.	.	.	.	.
SMILES	KCNK3 inh	KCNK9 block	hERG rescue	KCNQ1 inh	KCNQ1 pot	KCC2 mod	KCC2 secondary	KCC2 bumet counter	KCC2 sec2	HEK counter1	KCC2 retest ouab	HEK293 Tl flux2
O=C(Nc1ccc(Nc2ccccc2)cc1)c1ccc(Br)o1	i	-7.7*	-18	i	i	-5.7*	?	0.0048	0.03	0.0067	0.013*	?
Cc1cc(C(=O)N2CCCC(C(=O)c3ccc(Cl)cc3C)C2)no1 (stereo not given)	i	i	-10	i	i	.	.	.	.	.	.	.
CCn1c(=O)c([N+](=O)[O-])c(NCCN(C)C)c2ccccc21	i	i	-10	i	i	-0.8	.	.	.	.	.	.
O=C(O)c1cc(NN=Nc2cccc([N+](=O)[O-])c2)cc([N+](=O)[O-])c1	i	i	-8	i	i	-1.6	.	.	.	.	.	.
COc1ccc(OCC(=O)NNC(=O)C(=O)Nc2ccccc2)cc1	i	.	.	.	.	.	.	.	.	.	.	.
O=C(CSc1nc2cc(Cl)ccc2c(=O)n1Cc1ccco1)Nc1ccc(S(=O)(=O)N2CCOCC2)cc1	i	i	-3	i	i	4.4*	0.0073	0.014*	0.034	0.018*	?	0.015*
CCOC(=O)c1c(-c2ccccc2)csc1NC(=O)CSc1ccccc1	i	i	-14	i	i	-0.064	.	.	.	.	.	.

Source: PubChem BioAssay (several laboratories)
